Rows were chosen to be rich in hits. Some 5.1% of all compounds tested hit in one or more screens of this group.
STAT1 inh: STAT1 signaling inhibitors, primary screen, cell-based, HTS, luciferase reporter. NIH 3T3 STAT1-luciferase reporter, IFN-gamma, luminescence. inhibition, % at 5.5 µM. 200,000 compounds, 0.35% hits;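 active = inhibition above a set limit, the mean inhibition across all tested compounds plus 3 SD, cut at about 34% in these data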;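 note: 0% = IFN-gamma with DMSO and 100% = IFN-gamma with 300 µM nifuroxazide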
APP 5'UTR act: activators of APP 5'UTR luciferase reporter, primary screen, SH-SY5Y cells. SH-SY5Y APP 5'UTR luciferase reporter, luminescence; zero percent = DMSO vehicle wells. activation, % at 2 µM. 190,000 compounds, 1% hits. AID 1276, 2008;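 active = activation above a set limit, based on mean plus 3 SD of controls, cut at about 140% in these data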
STAT3 blocker: IL-6 driven STAT3 reporter inhibitors, primary screen, U3A cells, luciferase, luminescence, MLSCN library; IL-6 STAT3-luciferase reporter; host cell line lacks STAT1; inhibition, % at 5.5 µM; 190,000 compounds, 0.89% hits;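 active = inhibition above the mean inhibition across all screened compounds plus 3 SD, cut at about 44% in these data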;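 note: 0% = DMSO only wells and 100% = 100 µM nifuroxazide control wells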
STAT1 activator: STAT1 signaling activators, primary screen, cell-based, HTS, luciferase reporter | NIH 3T3 STAT1-luciferase reporter, IFN-gamma, luminescence; 100% = IFN-gamma alone, no compound | activation (% of control), % at 5.5 µM | 200,000 compounds, 2.6% hits;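 active = activation above the screen-wide mean activation plus 3 SD, cut at about 130% in these data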;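 note: raw ratio to IFN-gamma control signal so 100% means no change and 0% no light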
STAT3 act: IL-6 driven STAT3 reporter potentiators, primary screen, U3A cells, luciferase, luminescence, MLSCN library. 190,000 compounds, 0.91% hits. activation (% of control), % at 5.6 µM. AID 871, 2007. IL-6 STAT3-luciferase reporter; 100% = signal with IL-6 EC80 alone;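 active = activation above the screen-wide mean of compound activation plus 3 SD, cut at about 130% in these data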;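 note: 0% = background luminescence of wells with medium and substrate only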
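Material: human STAT1-deficient U3A cells with stable STAT3-luciferase reporter / Probe or stimulus: IL-6 stimulus at 33 ng/mL final / Schedule: 1 h compound pre-exposure, 6 h IL-6 stimulation, 37 °C / Technique: luminescence / Read-out basis: percent of IL-6-only median luminescence / Control set: IL-6-only high control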
NF-kB expr up: activators of NF-kB expression in neurons, primary screen, cell-based, HTS; fold change at 12.5 µM; human neuronal cells, NF-kB reporter expression; hits give high values; 190,000 compounds, 1.6% hits; in the data active = fold change above about 3.3
Numbers without * were called inactive.

How did O=C(C1CC(c2ccc(F)cc2)=NO1)N1CCCCC1 (stereo unspecified) do in these assays?
STAT1 inh: -34.5; APP 5'UTR act: 66.5; STAT3 blocker: 9.8; STAT1 activator: 131.6*; STAT3 act: 96.5; NF-kB expr up: 2.15

How did Cc1nn(-c2ccccc2)c2c1C(c1c(C)[nH]c(C#N)c1C)C(C#N)=C(N)O2 (stereo unspecified) do in these assays?
STAT1 inh: -0.4; APP 5'UTR act: 3.9; STAT3 blocker: -36.6; STAT1 activator: 100.3; STAT3 act: 134.1*; NF-kB expr up: 1

What do the screens show for `CCOc1ccc(C(=O)NCc2cccs2)cc1`?
STAT1 inh: -5.1; STAT3 blocker: -13.9; STAT1 activator: 100.1; STAT3 act: 114.3; NF-kB expr up: 1.73

What do the screens show for `COc1ccc(-c2cc(C(=O)NC3=NCCS3)c3ccccc3n2)cc1OC`?
STAT1 inh: -15.2; APP 5'UTR act: -11.4; STAT3 blocker: -18.2; STAT1 activator: 114.4; STAT3 act: 114.3; NF-kB expr up: 0.51

Results for O=C(CC(SCCO)c1ccc2c(c1)OCO2)c1cccs1 (stereo unspecified) ?
STAT1 inh: -34.4; APP 5'UTR act: 69.5; STAT3 blocker: -3.1; STAT1 activator: 131.5*; STAT3 act: 107.6; NF-kB expr up: 3.19

Results for O=C1OC(c2ccccc2)=N/C1=C\N1CCCCC1 ?
STAT1 inh: -47.0; APP 5'UTR act: 93.2; STAT3 blocker: -25.7; STAT1 activator: 142.9*; STAT3 act: 127.1; NF-kB expr up: 2.41

Results for O=C(O)c1ccc(Nc2nc(-c3cc4ccccc4oc3=O)cs2)cc1O ?
STAT1 inh: -11.1; APP 5'UTR act: -5.0; STAT3 blocker: -4.9; STAT1 activator: 110.5; STAT3 act: 103.7; NF-kB expr up: 0.66

What do the screens show for `CC(C)CC(COCc1ccc(C(F)(F)F)cc1)N1CCN(C(=O)c2ccc(C(F)(F)F)cc2)CCC1=O` (stereo unspecified)?
STAT1 inh: 6.5; APP 5'UTR act: 19.6; STAT3 blocker: 0.0; STAT1 activator: 94.1; STAT3 act: 97.6; NF-kB expr up: 3.92*

How did O=C(O)c1ccccc1Nc1ccccc1C(=O)O do in these assays?
STAT1 inh: 1.4; APP 5'UTR act: -1.8; STAT3 blocker: 4.3; STAT1 activator: 98.7; STAT3 act: 100.4; NF-kB expr up: 1.12

Results for O=C(NC1=NCCS1)c1cc(-c2ccc(-c3ccccc3)cc2)nc2ccccc12 ?
STAT1 inh: -38.5; APP 5'UTR act: 67.4; STAT3 blocker: -11.2; STAT1 activator: 135.0*; STAT3 act: 105.4; NF-kB expr up: 1.28

Results for COC(=O)c1ccc(COn2nnc3ccccc32)cc1 ?
STAT1 inh: -28.8; APP 5'UTR act: 199.9*; STAT3 blocker: 21.0; STAT1 activator: 127.3; STAT3 act: 88.5; NF-kB expr up: 5.41*

Results for CN(C(=S)SCc1ccccc1)C1CCS(=O)(=O)C1 (stereo unspecified) ?
STAT1 inh: 6.9; APP 5'UTR act: -9.8; STAT3 blocker: 5.2; STAT1 activator: 92.5; STAT3 act: 99.4; NF-kB expr up: 1.22

How did CC1=CC(=O)C=C(C)C1=NOc1ccccc1[N+](=O)[O-] do in these assays?
STAT1 inh: 5.1; APP 5'UTR act: -26.4; STAT3 blocker: -5.4; STAT1 activator: 94.8; STAT3 act: 105.6; NF-kB expr up: 3.7*

What do the screens show for `Brc1ccccc1C1CC(c2ccccc2)=Nc2ccccc2N1` (stereo unspecified)?
STAT1 inh: -39.2; APP 5'UTR act: 148.8*; STAT3 blocker: -26.4; STAT1 activator: 135.1*; STAT3 act: 122.7; NF-kB expr up: 2.35

What do the screens show for `CC(C)(C)NC(=O)CN(C(=O)CN1C(=O)C(=O)c2ccccc21)C(C)(C)C`?
STAT1 inh: 5.4; APP 5'UTR act: 5.5; STAT3 blocker: 5.2; STAT1 activator: 93.2; STAT3 act: 101.1; NF-kB expr up: 1.13

What do the screens show for `Cc1cc(N)n2ncc(-c3ccccc3)c2n1`?
STAT1 inh: -54.7; APP 5'UTR act: 86.1; STAT3 blocker: -16.5; STAT1 activator: 150.4*; STAT3 act: 121.6; NF-kB expr up: 3.06

Results for CCCOc1ccc(CC(=O)NNC(=S)Nc2ccccc2)cc1Br ?
STAT1 inh: -8.6; APP 5'UTR act: 11.9; STAT3 blocker: 6.1; STAT1 activator: 112.8; STAT3 act: 96.7; NF-kB expr up: 3.31*

How did COc1ccc2c(c1)CC/C2=N\NC(=O)c1ccccc1 do in these assays?
STAT1 inh: -31.4; APP 5'UTR act: 42.0; STAT3 blocker: -8.8; STAT1 activator: 129.6*; STAT3 act: 105.8; NF-kB expr up: 1.51

How did Cc1ccc(C(=O)O/N=C(\N)c2ccc(Br)cc2)cc1 do in these assays?
STAT1 inh: -39.8; APP 5'UTR act: 35.8; STAT3 blocker: 18.0; STAT1 activator: 136.7*; STAT3 act: 90.5; NF-kB expr up: 3.83*

How did COCc1ccc(C(=O)N2CCCC(C(=O)c3cc(F)ccc3F)C2)s1 (stereo unspecified) do in these assays?
STAT1 inh: 3.1; APP 5'UTR act: -5.7; STAT3 blocker: 4.4; STAT1 activator: 95.9; STAT3 act: 100.1; NF-kB expr up: 1.12

What do the screens show for `Cc1nn(C)c(C)c1CNC(=O)Nc1ccc2c(c1)OCO2`?
STAT1 inh: -23.8; APP 5'UTR act: 12.6; STAT3 blocker: 1.0; STAT1 activator: 120.1; STAT3 act: 101.1; NF-kB expr up: 1.72

What do the screens show for `COc1cccc(NC(=O)C(=S)NC2CCCCC2)c1`?
STAT1 inh: -34.3; APP 5'UTR act: 156.1*; STAT3 blocker: 30.6; STAT1 activator: 129.7*; STAT3 act: 78.8; NF-kB expr up: 6.96*

What do the screens show for `CC(C)N(C(=O)COc1ccc(Br)cc1Cl)C(C)C`?
STAT1 inh: 6.1; APP 5'UTR act: 10.7; STAT3 blocker: 6.7; STAT1 activator: 94.3; STAT3 act: 96.1; NF-kB expr up: 0.96

What do the screens show for `Cc1ccc2nc(-c3ccc(N4C(=O)CC(N5CCCC(C)C5)C4=O)cc3)sc2c1` (stereo unspecified)?
STAT1 inh: -7.2; APP 5'UTR act: 84.0; STAT3 blocker: -1.0; STAT1 activator: 106.6; STAT3 act: 103.8; NF-kB expr up: 1.46

Results for O=C1C[C@@H](c2ccc(O[C@@H]3O[C@H](CO)[C@@H](O)[C@H](O)[C@H]3O)cc2)Oc2cc(O)ccc21 ?
STAT1 inh: 2.8; APP 5'UTR act: 6.6; STAT3 blocker: 5.6; STAT1 activator: 97.5; STAT3 act: 92.9; NF-kB expr up: 1.24

How did CCCCNc1c(N)n(CCCC)c(=O)[nH]c1=O do in these assays?
STAT1 inh: 5.4; APP 5'UTR act: -9.6; STAT3 blocker: -2.9; STAT1 activator: 95.2; STAT3 act: 102.4; NF-kB expr up: 1.21

Results for Cc1nc2cc(NC(=O)Nc3cccc4ccccc34)ccc2n1C ?
STAT1 inh: -51.4; APP 5'UTR act: 110.1; STAT3 blocker: 19.5; STAT1 activator: 145.0*; STAT3 act: 86.5; NF-kB expr up: 2.28
